# Active and inactive are the calls of the source. No cut-off for these calls is given here.
# What was measured:
# A549 [1] = test: Induction of cell death in human A549 cells at 2.5 to 10 uM after 48 hrs by trypan blue assay; type: functional, cell-based
# Procedure, shortened: (§1)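 A549 or A375 cells treated 48 h with 2.5–10 µM. Cell death was scored by trypan blue exclusion as a function of concentration.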
# A-375 [2] = test: Induction of cell death in human A375 cells assessed as stabilization of p53 at 10 uM after 24 hrs by immunoblot assay; type: functional, cell-based
# T98G [3] = test: Induction of necrosis in human T98G cells at 0.6 to 10 uM after 24 hrs by trypan blue assay; type: functional, cell-based
# Procedure, shortened: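 T98G cells exposed 24 h to the listed concentrations. Cell death was scored as percent of trypan blue-positive cells.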
# [4] = Cytotoxicity against human MIAPaCa2 cells after 48 hrs by resazurin assay; type: functional, cell-based; conditions: MIA PaCa-2, 48 h
# [5] = target: T1, Ubl carboxyl-terminal hydrolase 18 (Homo sapiens) (UniProt Q9UMW8); test: Inhibition of USP18 (unknown origin) expressed in human A549 cells coexpressing ISG15-GFP assessed as reduction in free GFP at 2.5 to 10 uM after 24 hrs by immunoblot assay; type: cell-based
# T1 sequence (whole entry): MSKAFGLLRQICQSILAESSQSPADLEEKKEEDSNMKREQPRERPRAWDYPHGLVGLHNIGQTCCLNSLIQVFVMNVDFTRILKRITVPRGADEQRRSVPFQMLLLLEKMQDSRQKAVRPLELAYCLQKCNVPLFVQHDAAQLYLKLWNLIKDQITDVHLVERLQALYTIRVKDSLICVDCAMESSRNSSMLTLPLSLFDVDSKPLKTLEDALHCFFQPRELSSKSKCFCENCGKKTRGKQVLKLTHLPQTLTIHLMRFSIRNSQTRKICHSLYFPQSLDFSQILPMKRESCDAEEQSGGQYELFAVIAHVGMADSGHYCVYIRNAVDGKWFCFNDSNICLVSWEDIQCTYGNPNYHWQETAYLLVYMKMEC
# HT-29 [6] = test: Cytotoxicity against human HT-29 cells after 48 hrs by resazurin assay; type: functional, cell-based; conditions: HT-29, 48 h
# [7] = target: T2, Ubl carboxyl-terminal hydrolase 18 (Homo sapiens, UniProt Q9UMW8); test: Inhibition of recombinant human USP18 (16 to 372 aa) expressed in Sf9 cells using ISG15-AMC as substrate preincubated for 30 mins before substrate addition measured after 60 mins by fluorescence assay
# T2 sequence (Q9UMW8 whole entry): T1 sequence (whole entry)
# A-375 [8] = test: Cytotoxicity against human A375 cells after 48 hrs by resazurin assay; type: functional, cell-based; conditions: A-375, 48 h
# T98G [9] = test: Induction of apoptosis in human T98G cells assessed as caspase activation at 0.6 to 10 uM after 24 hrs by rhodamine-based fluorescence assay; type: functional, cell-based
# Procedure, shortened: (§2)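 U87MG or T98G cells exposed 24 h to the listed concentrations. Caspase activity was read as relative fluorescence units from the rhodamine 110 bis-(N-Z-L-aspartyl-L-glutamyl-L-valyl-aspartic acid amide) fluorogenic substrate.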
# HT-29 [10] = test: Induction of cell death in human HT-29 cells at 2.5 to 10 uM after 48 hrs by trypan blue assay; type: functional, cell-based
# A-375 [11] = test: Induction of cell death in human A375 cells assessed as accumulation of poly-ubiquitinated proteins at 10 uM after 24 hrs by immunoblot assay; type: functional, cell-based
# [12] = target: T3, Ubiquitin carboxyl-terminal hydrolase 2 (Homo sapiens) (UniProt O75604); test: Inhibition of USP2 catalytic domain (unknown origin) expressed in bacteria using Ub-AMC as substrate preincubated for 30 mins before substrate addition measured after 60 mins by fluorescence assay
# T3 sequence (whole entry): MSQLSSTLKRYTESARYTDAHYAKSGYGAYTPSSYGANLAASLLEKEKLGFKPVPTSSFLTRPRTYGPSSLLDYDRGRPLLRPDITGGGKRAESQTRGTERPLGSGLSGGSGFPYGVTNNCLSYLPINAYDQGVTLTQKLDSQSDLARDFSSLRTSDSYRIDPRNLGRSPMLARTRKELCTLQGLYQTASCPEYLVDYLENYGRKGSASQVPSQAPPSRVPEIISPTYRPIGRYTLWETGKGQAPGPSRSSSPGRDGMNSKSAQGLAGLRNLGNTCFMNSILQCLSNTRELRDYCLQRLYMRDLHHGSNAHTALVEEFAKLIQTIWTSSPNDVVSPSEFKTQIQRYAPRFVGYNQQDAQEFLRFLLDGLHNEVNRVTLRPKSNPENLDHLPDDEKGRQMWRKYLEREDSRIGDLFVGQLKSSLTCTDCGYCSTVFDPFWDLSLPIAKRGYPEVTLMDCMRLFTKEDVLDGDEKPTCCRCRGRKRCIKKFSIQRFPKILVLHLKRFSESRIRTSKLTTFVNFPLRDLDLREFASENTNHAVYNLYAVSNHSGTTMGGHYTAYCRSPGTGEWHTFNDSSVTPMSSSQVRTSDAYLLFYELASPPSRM
# Procedure, shortened: (§3)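 Purified isopeptidase activity was measured with ubiquitin-AMC as fluorogenic substrate; IC50 was derived from inhibition.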
# U-87 MG = test: Induction of apoptosis in human U87MG cells assessed as caspase activation at 0.6 to 10 uM after 24 hrs by rhodamine-based fluorescence assay; type: functional, cell-based; conditions: U-87MG ATCC; procedure, shortened: as §2
# A549 [13] = test: Induction of cell death in human A549 cells assessed as accumulation of Noxa at 10 uM after 48 hrs by immunoblot assay; type: functional, cell-based
# Procedure, shortened: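 A549 cells grown in normal or A375-conditioned medium, treated with 10 µM. Immunoblots probed poly-ubiquitin accumulation, p53 stabilization and Noxa induction.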
# U-87MG ATCC = test: Induction of cell death in human U87MG cells at 4.2 to 18.4 uM after 24 hrs by trypan blue assay in presence of zVAD-fmk; type: functional, cell-based
# A549 [14] = test: Induction of cell death in human A549 cells assessed as accumulation of poly-ubiquitinated proteins at 2.5 to 10 uM after 24 hrs by immunoblot assay; type: functional, cell-based
# Procedure, shortened: (§4)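 A549 cells dosed at three levels (2.5, 5, 10 µM or 1, 2.5, 5 µM depending on inhibitor); lysates made after 24 h. Immunoblots probed poly-ubiquitin, p53 and Noxa, quantified by densitometry; mean of two experiments.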
# A549 [15] = test: Induction of cell death in human A549 cells at 10 uM after 24 to 72 hrs by trypan blue assay; type: functional, cell-based
# Procedure, shortened: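 A549 cells given 10 µM for 24–72 h. Cell death was scored by trypan blue at each time point.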
# A549 [16] = test: Induction of cell death in human A549 cells assessed as stabilization of p53 at 2.5 to 10 uM after 24 hrs by immunoblot assay; type: functional, cell-based; procedure, shortened: as §4
# A549 [17] = test: Cytotoxicity against human A549 cells after 48 hrs by resazurin assay; type: functional, cell-based; conditions: A549, 48 h
# [18] = target: Ubiquitin carboxyl-terminal hydrolase isozyme L1 (Homo sapiens) (UniProt P09936); test: Inhibition of GST-tagged recombinant full-length UCHL1 (unknown origin) expressed in bacteria using Ub-AMC as substrate preincubated for 30 mins before substrate addition measured after 60 mins by fluorescence assay; procedure, shortened: as §3
# A-375 [19] = test: Induction of cell death in human A375 cells at 2.5 to 10 uM after 48 hrs by trypan blue assay; type: functional, cell-based; procedure, shortened: as §1
# A-375 [20] = test: Induction of cell death in human A375 cells assessed as Noxa induction at 10 uM after 24 hrs by immunoblot assay; type: functional, cell-based
# [21] = Cytotoxicity against human Hep3B cells after 48 hrs by resazurin assay; type: functional, cell-based, Hep 3B2
# Chain of Ubiquitin carboxyl-terminal hydrolase isozyme L1 (Homo sapiens) (P09936 whole entry, looked up): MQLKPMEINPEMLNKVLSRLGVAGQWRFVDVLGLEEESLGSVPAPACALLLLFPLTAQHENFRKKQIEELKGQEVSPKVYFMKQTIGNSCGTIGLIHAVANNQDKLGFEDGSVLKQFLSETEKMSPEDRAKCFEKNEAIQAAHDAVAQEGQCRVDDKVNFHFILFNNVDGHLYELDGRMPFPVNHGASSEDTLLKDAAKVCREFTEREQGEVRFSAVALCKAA
compound,measurement,setting,value
O=C1/C(=C/c2ccc([N+](=O)[O-])cc2)CC(O)C/C1=C\c1ccc([N+](=O)[O-])cc1 (stereo not drawn),Activity,A549 [1],Active
same,Activity,A-375 [2],Active
same,Activity,T98G [3],Active
same,IC50,[4],35.2 µM
same,inhibition,[5],Active
same,IC50,HT-29 [6],7.6 µM
same,IC50,[7],21.2 µM
same,IC50,A-375 [8],6.1 µM
same,Activity,T98G [9],Active
same,Activity,HT-29 [10],Active
same,Activity,A-375 [11],Active
same,inhibition,[12],inactive
same,Activity,U-87 MG,Active
same,Activity,A549 [13],Active
same,Activity,U-87MG ATCC,Active
same,Activity,A549 [14],Active
same,Activity,A549 [15],Active
same,Activity,A549 [16],Active
same,IC50,A549 [17],16 µM
same,inhibition,[18],inactive
same,Activity,A-375 [19],Active
same,Activity,A-375 [20],Active
same,IC50,[21],8.5 µM

# — ChEMBL document CHEMBL3407395, “Synthesis, characterization, and optimization for in vivo delivery of a nonselective isopeptidase inhibitor as new antineoplastic agent” (J Med Chem, 2015)
